# According to ChEMBL document CHEMBL1124455, “Benzodiazepine receptor binding activity of 6,9-disubstituted purines” (J Med Chem, 1989):
# Target: T1, GABA-A receptor; anion channel (Rattus norvegicus) (UniProt O09028+P15431+P18506+P18508+P19969+P20236+P23574+P23576+P28471+P28473+P30191+P62813+P63079+P63138+Q91ZM7+Q9ES14)
# Experiment: Percent inhibition of [3H]diazepam binding to rat brain GABA-A benzodiazepine receptor at 100 uM
# Settings: not given
# Procedure, shortened: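 Membranes from male Sprague-Dawley rat brain (110–220 g; cerebellum and pons medulla removed), homogenized in 0.32 M sucrose. The 30000g pellet was stored frozen and resuspended in Tris-HCl pH 7.5. […] Filtered on GF/C and washed with ice-cold buffer, then scintillation counted. Percent inhibition of specific binding at 100 μM; IC50 usually determined when >75%.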
row,SMILES,inhibition [%]
1,CN(C)c1ncnc2c1ncn2-c1ccccc1,0
2,OCCNc1ncnc2c1ncn2Cc1ccccc1,73
3,CN(C)c1ncnc2c1ncn2C1Cc2ccccc2C1,48
4,c1ccc(Cn2cnc3cncnc32)cc1,34
5,c1ccc(Cn2cnc3c(NC4CC4)ncnc32)cc1,68

# Tested on: Rattus norvegicus
# Experiment: Effect on conflict responding in Long-Evans rats when 10 mg/kg was administered by oral gavage in a modified Geller-Seifter conflict schedule.
# Assay type: functional
# Settings: not given
# Procedure, shortened: (§1)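 Rats on a modified Geller-Seifter operant conflict schedule were dosed by oral gavage as a 0.5% methylcellulose suspension 60 min before the session. Shock was 0.00 mA for the first response in each conflict period, rising 0.05 mA with each further response. The value is the percent change in conflict responses from the preceding day, as mean and SEM of at least four rats.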
row,SMILES,Change in conflict [%]
1,CNC1=Nc2ccc(Cl)cc2C(c2ccccc2)=[N+]([O-])C1 [CHLORDIAZEPOXIDE],46

# Tested on: Rattus norvegicus
# Experiment: Effect on conflict responding in Long-Evans rats when 25 mg/kg was administered by oral gavage in a modified Geller-Seifter conflict schedule and the value ranges from -10 to + 13
# Assay type: functional
# Settings: not given
# Procedure, shortened: (§2)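 Rats run on a modified Geller-Seifter conflict schedule. Shock was 0.00 mA for the first response of each conflict period, rising by 0.05 mA per successive response. 25 mg/kg given by oral gavage as a 0.5% methylcellulose suspension, 60 min before the operant session. Result is percent change in conflict responses versus the preceding day, mean and SEM, at least four rats.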
row,SMILES,Change in conflict [%]
1,CN(c1ncnc2c1ncn2Cc1ccccc1)C1CCCC1,-10

# Tested on: Rattus norvegicus
# Experiment: Effect on conflict responding in Long-Evans rats when 25 mg/kg was administered by oral gavage in a modified Geller-Seifter conflict schedule.
# Assay type: functional
# Settings: not given
# Procedure, shortened: as §2
row,SMILES,Change in conflict [%]
1,C[C@@H](c1ccccc1)n1cnc2c(N(C)C)ncnc21,5
2,CN(C)c1ncnc2c1ncn2Cc1cccc(CO)c1,4
3,CN(C)c1ncnc2c1ncn2Cc1ccccc1,-17
4,CN(C)c1ncnc2c1ncn2Cc1ccccc1F,17
5,CNc1ncnc2c1ncn2Cc1ccccc1,-3
6,CC(=O)Oc1cccc(Cn2cnc3c(N(C)C)ncnc32)c1,2
7,c1ccc(Cn2cnc3c(N4CCCC4)ncnc32)cc1,10
8,COc1ncnc2c1ncn2Cc1ccccc1 [9-BENZYL-6-METHOXY-9H-PURINE],26
9,CN(C)c1ncnc2c1ncn2Cc1cccc(O)c1,2
10,c1ccc(Cn2cnc3c(N4CCC4)ncnc32)cc1,-7
11,CSc1ncnc2c1ncn2Cc1ccccc1,13
12,CN(C)c1ncnc2c1ncn2Cc1cccc(OC(=O)C(C)(C)C)c1,6
13,CNC1=Nc2ccc(Cl)cc2C(c2ccccc2)=[N+]([O-])C1 [CHLORDIAZEPOXIDE],67
14,Cn1cnc2c(ncn2Cc2ccccc2)c1=O,-16
15,CN(C)c1ncnc2c1ncn2Cc1cccc(N)c1,4

# Target: T1, GABA-A receptor; anion channel (Rattus norvegicus)
# Experiment: The percent inhibition of [3H]diazepam binding to the benzodiazepine receptor of rat brain elicited by 100 uM of compound
# Settings: not given
row,SMILES,inhibition [%]
1,CN(C)c1ncnc2c1ncn2Cc1cccc(Cl)c1,59
2,COc1cccc(Cn2cnc3c(N(C)C)ncnc32)c1,70
3,CCN(CC)c1ncnc2c1ncn2Cc1ccccc1,83
4,CN(C)c1ncnc2c1ncn2Cc1cccc([N+](=O)[O-])c1,48
5,CN(C)c1ncnc2c1ncn2Cc1ccc(OCc2ccccc2)cc1,11
6,CN(C)c1ncnc2c1ncn2Cc1ccc([N+](=O)[O-])cc1,23
7,Cc1ccccc1Cn1cnc2c(N(C)C)ncnc21,70
8,CN(C)c1ncnc2c1ncn2Cc1cccc(Br)c1,63
9,CN(C)c1ncnc2c1ncn2Cc1cccc(I)c1,64
10,CN(C)c1ncnc2c1ncn2Cc1ccc(C#N)cc1,26
11,CN(C)c1ncnc2c1ncn2CCc1ccccc1,0
12,Cc1ccc(Cn2cnc3c(N(C)C)ncnc32)cc1,22
13,Cc1cccc(Cn2cnc3c(N(C)C)ncnc32)c1,62
14,CN(C)c1ncnc2c1ncn2Cc1cccc(C#N)c1,70
15,CN(C)c1ncnc2c1ncn2Cc1cccc(C(F)(F)F)c1,49
16,CN(C)c1ncnc2c1ncn2CCCc1ccccc1,0
17,CN(C)c1ncnc2nc[nH]c12,57
18,CN(C)c1ncnc2c1ncn2C,0
19,CN(C)c1ncnc2c1ncn2Cc1ccc(F)cc1,23
20,COc1ccc(Cn2cnc3c(N(C)C)ncnc32)cc1,0
21,CC(=O)Nc1ccc(Cn2cnc3c(N(C)C)ncnc32)cc1,22
22,Clc1ncnc2c1ncn2Cc1ccccc1,40
23,CN(C)c1ncnc2c1ncn2Cc1ccc(N)cc1,67
24,CN(C)c1ncnc2c1ncn2Cc1ccc(Cl)cc1,24
25,C[C@H](c1ccccc1)n1cnc2c(N(C)C)ncnc21,56

# Same assay, conditions: in the assay text read “10 uM” for “100 uM”
row,SMILES,inhibition [%]
1,CN(C)c1ncnc2c1ncn2Cc1ccc(O)cc1,15
2,CN(C)c1ncnc2c1ncn2Cc1ccccc1N,19
3,CN(C)c1ncnc2c1ncn2Cc1ccccc1[N+](=O)[O-],48

# Target: GABA-A receptor; anion channel
# Experiment: Concentration that inhibits binding of 1.5 nM [3H]diazepam to rat brain benzodiazepine receptor
# Settings: not given
# Procedure, shortened: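 Membranes from male Sprague-Dawley rat brain (110–220 g; cerebellum and pons medulla removed), homogenized in 0.32 M sucrose. The 30000g pellet was stored frozen and resuspended in Tris-HCl pH 7.5. Filtered on GF/C and washed with ice-cold buffer, then scintillation counted.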
row,SMILES,IC50 [µM]
1,C[C@@H](c1ccccc1)n1cnc2c(N(C)C)ncnc21,2.1
2,CCNc1ncnc2c1ncn2Cc1ccccc1,19
3,CN(C)c1ncnc2c1ncn2C1CCCc2ccccc21 (stereo unspecified),22
4,CN(C)c1ncnc2c1ncn2Cc1cccc(CO)c1,5
5,CN(C)c1ncnc2c1ncn2Cc1ccccc1Cl,13
6,CN(C)c1ncnc2c1ncn2C(c1ccccc1)c1ccccc1,17
7,CN(C)c1ncnc2c1ncn2Cc1ccccc1,13
8,CN(C)c1ncnc2c1ncn2Cc1ccccc1F,5.4
9,CCN(C)c1ncnc2c1ncn2Cc1ccccc1,19
10,CNc1ncnc2c1ncn2Cc1ccccc1,24
11,CC(=O)Oc1cccc(Cn2cnc3c(N(C)C)ncnc32)c1,0.44
12,Oc1ncnc2c1ncn2Cc1ccccc1,19
13,c1ccc(Cn2cnc3c(N4CCCC4)ncnc32)cc1,16
14,COc1ncnc2c1ncn2Cc1ccccc1 [9-BENZYL-6-METHOXY-9H-PURINE],14
15,CN(C)c1ncnc2c1ncn2Cc1cccc(O)c1,1.2
16,c1ccc(Cn2cnc3c(N4CCC4)ncnc32)cc1,15
17,CSc1ncnc2c1ncn2Cc1ccccc1,3.3
18,CN(C)c1ncnc2c1ncn2Cc1cccc(F)c1,7.3
19,CN(C)c1ncnc2c1ncn2Cc1cccc(OC(=O)C(C)(C)C)c1,1.6
20,CNC1=Nc2ccc(Cl)cc2C(c2ccccc2)=[N+]([O-])C1 [CHLORDIAZEPOXIDE],0.2
21,Cn1cnc2c(ncn2Cc2ccccc2)c1=O,15.5
22,CN(c1ncnc2c1ncn2Cc1ccccc1)C1CCCC1,14
23,COc1ccccc1Cn1cnc2c(N(C)C)ncnc21,20
24,Nc1ncnc2c1ncn2Cc1ccccc1 [9-BENZYL-9H-ADENINE],37
25,CN(C)c1ncnc2c1ncn2Cc1cccc(N)c1,0.9

# Tested on: Rattus norvegicus
# Experiment: Effect on conflict responding in Long-Evans rats when 5 mg/kg was administered by oral gavage in a modified Geller-Seifter conflict schedule.
# Assay type: functional
# Settings: not given
# Procedure, shortened: as §1
row,SMILES,Change in conflict [%]
1,CNC1=Nc2ccc(Cl)cc2C(c2ccccc2)=[N+]([O-])C1 [CHLORDIAZEPOXIDE],24
